Reference: ChEMBL document CHEMBL3588831, “Synthesis and in Vivo Evaluation of [123I]Melanin-Targeted Agents” (J Med Chem, 2015)

Columns and labels:
Liver = test: Biodistribution in liver of C57BL/6J mouse bearing mouse B16F0 cells at 0.37 to 1.85 MBq, iv after 3 hrs by gamma counting method; assay type: ADME, organism-based; conditions: in vivo
In short: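 Female C57BL/6J mice (5−6 weeks), s.c. inoculated on left flank with 3 × 10^5 B16F0 cells in Ca2+/Mg2+-free PBS, used 11 days later (tumors 2−12 mm). Radiotracer given via tail vein in 100 μL (~0.37 MBq for 1−24 h, 1.85 MBq for 48 h). Organs dissected, weighed, γ-counted, decay corrected. Expressed as % ID/g against injected-dose dilutions. Mean ± SEM, n = 5.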

Brain = test: Drug distribution in brain of C57BL/6J mouse bearing mouse B16F0 cells at 18 to 20 MBq, iv measured over 72 hrs by SPECT imaging study; assay type: ADME, organism-based; conditions: in vivo
In short: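 Female C57BL/6J mice bearing s.c. B16F0 tumors (11 days growth) received 18−20 MBq in 100 μL via lateral tail vein (n = 3). Isoflurane anesthesia (5% induction, 2−2.5% maintenance) on a 37 °C heating pad. Planar γ-camera imaging at 10−60 min (5 min frames), 3 and 6 h, 24, 48 and 72 h. Radioactivity localization assessed visually.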

[1] = Stability in eyes of C57BL/6J mouse bearing mouse B16F0 cells assessed as intact parent compound level at 0.37 to 1.85 MBq, iv after 24 hrs by radio-HPLC and radio-TLC method; assay type: ADME, organism-based, Eye; conditions: in the assay text read “20 MBq” for “0.37 to 1.85 MBq”, read-out: Stability
In short: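 Tumor-bearing C57BL/6J mice were sampled 3 and 24 h after i.v. tracer. Tissue was sonicated in CH3CN/water (3:2) with cold iodo standard and KI, then centrifuged. Urine was diluted and spiked; plasma was spiked, with CH3CN precipitation for TLC. Intact fraction came from silica radio-TLC (spot matching standard Rf) and radio-HPLC with precolumn/C18 column switching.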

Drug uptake (Liver) [% ID/g]	Drug uptake (Brain)	remaining at 24 h [1] [%]	SMILES
5.6	Not Active	80	O=C(CN1Cc2ccccc2C1=O)N1C[C@H]2CN(Cc3ccc([123I])cc3)C[C@H]2C1
13.2	Not Active	35	O=C(c1ccc2c(n1)NCCC2)N1CCN(Cc2ccc([123I])cc2)CC1
13.4	Not Active	35	O=C(c1ccc2cccnc2n1)N1CCN(Cc2ccc([123I])cc2)CC1
38.8	Not Active	80	O=C(CN1Cc2ccccc2C1=O)NC1CCN(Cc2ccc([123I])cc2)CC1
